Reference: ChEMBL document CHEMBL1125226, “Antineoplastic activity of didemnin congeners: nordidemnin and modified chain analogues” (1991)

What was measured:
Type in all cases: functional, Mus musculus
P388 [1] = experiment: Antitumor activity against P388 Leukemia from CDF1 female mice evaluated as Median survival time of treated mice at a dose of 0.25 mg/kg/day
How it was run: (§1)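 CDF1 female mice (BALB/c × DBA/2) inoculated ip with 10⁶ P388 cells on day 0. Drug given ip in 2% methanol on days 1, 5 and 9. Ten mice per dose group, with a larger control group. Body weight and survival were recorded on days 1 and 5, with toxicity taken as survivors on day 5. Mortality was followed for 30 days to give median survival time.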

P388 [2] = experiment: Antitumor activity (T/C) was evaluated from the median survival time of treated mice (T) over that of control mice (C) at a dose of 0.06 mg/kg/day
How it was run: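 CDF1 female mice (BALB/c ♀ × DBA/2 ♂) given 10⁶ P388 cells ip on day 0. Drug in 2% methanol given ip on days 1, 5 and 9, 10 mice per group and more controls. Toxicity is survivors on day 5, with weight change between days 1 and 5. Mortality followed 30 days. T/C% is treated over control median survival (NCI method), significant at ≥125%.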

B16 [3] = experiment: Antitumor activity against B16 melanoma from B6 D2 F1 female mice(T/C) was evaluated from the median survival time of treated mice (T) over that of control mice (C) at a dose of 1 mg/kg/day
How it was run: (§2)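 B6D2F1 female mice (C57BL/6 ♀ × DBA/2 ♂) implanted ip on day 0 with 0.5 mL of B16 tumor suspension (1 g homogenized in 9 mL 0.9% saline). Dosing ip on days 1, 5 and 9. Day-5 survivors give toxicity. Median survival of treated vs control mice gives T/C%, with ≥125% significant.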

P388 [4] = experiment: Average weight change of animals between day 1 and day 5 after tumor implementation at a dose of 0.25 mg/kg/day
How it was run: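 P388 leukemia: CDF1 female mice were inoculated ip with 10⁶ cells on day 0. Treatment in 2% methanol was given ip on days 1, 5 and 9, with 10 mice per group and a larger control group. Body weight was recorded on days 1 and 5 post-implant, and the average change was reported.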

B16 [5] = experiment: Antitumor activity against B16 melanoma from B6 D2 F1 female mice evaluated as the number of survivors on day 5 at a dose of 0.03 mg/kg/day; how it was run: as §2
B16 [6] = experiment: Antitumor activity against B16 melanoma from B6 D2 F1 female mice evaluated as Median survival time of treated mice at a dose of 0.25 mg/kg/day; how it was run: as §2
P388 [7] = experiment: Antitumor activity against P388 Leukemia from CDF1 female mice evaluated as the number of survivors on day 5 at a dose of 0.75 mg/kg/day; how it was run: as §1

**Q.** With `COc1ccc(C[C@H]2C(=O)O[C@H](C)[C@H](NC(=O)[C@@H](CC(C)C)N(C)C(=O)C3CCCN3C(=O)[C@@H](C)O)C(=O)NC(C(C)C)[C@H](O)CC(=O)O[C@@H](C(C)C)C(=O)[C@H](C)C(=O)N[C@@H](CC(C)C)C(=O)N3CCC[C@H]3C(=O)N2C)cc1` (some centres not stated) [NORDIDEMNIN] as the compound, how does the “median survival time, days” value (P388 [1]) read?
**A.** The value was 15.7.

**Q.** And the T/C (P388 [2])?
**A.** Its T/C is 123%.

**Q.** What about the T/C (B16 [3]) of the same compound?
**A.** Its T/C is 154%.

**Q.** What about the Body weight change (P388 [4]) of the same compound?
**A.** Its Body weight change is -0.7 g.

**Q.** And the Toxicity (B16 [5])?
**A.** The Toxicity was 1.

**Q.** What about the “median survival time, days” value (B16 [6]) of the same compound?
**A.** The value was 27.

**Q.** And the Toxicity (P388 [7])?
**A.** The Toxicity was 1.
